Calpain2 inh: inhibitors of pig calpain II; purified calpain II, fluorogenic peptide substrate, 30 min; inhibition, % at 16 µM; actives 0.37% (n = 220,000); AID 1236;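 active means inhibition above about 50%, limit read from the data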
FXIIa inh: factor XIIa (human) inhibition; P00748; purified FXIIa, Boc-QGR-AMC fluorogenic substrate, 2 h; inhibition, % at 5 µM; actives 0.3% (n = 220,000); in the data active means inhibition above about 40%;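 further: 0% = enzyme with no compound and 100% = blank without enzyme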
FXIa inh: factor XIa (human) inhibition; inhibition, % at 5 µM; actives 0.14% (n = 220,000); purified FXIa, Boc-Glu-Ala-Arg-AMC fluorogenic substrate; P03951;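 active means inhibition of at least 40%; inactive means inhibition below 40%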;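 further: fluorescence of freed AMC excited at 355 nm; 0% = enzyme without compound and 100% = no enzyme blank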
Target sequence (P03951 19-387 limits assumed): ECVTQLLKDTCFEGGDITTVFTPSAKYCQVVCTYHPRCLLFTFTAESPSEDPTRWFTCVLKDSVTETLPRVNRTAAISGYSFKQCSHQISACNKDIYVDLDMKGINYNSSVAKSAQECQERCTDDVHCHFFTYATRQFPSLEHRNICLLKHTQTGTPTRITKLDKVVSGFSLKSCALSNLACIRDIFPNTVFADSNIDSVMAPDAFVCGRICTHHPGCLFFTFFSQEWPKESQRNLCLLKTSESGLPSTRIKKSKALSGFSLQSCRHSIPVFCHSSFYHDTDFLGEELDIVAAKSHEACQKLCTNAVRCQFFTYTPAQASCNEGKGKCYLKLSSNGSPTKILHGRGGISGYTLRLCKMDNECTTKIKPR
Target sequence (P03951 388-625 limits assumed): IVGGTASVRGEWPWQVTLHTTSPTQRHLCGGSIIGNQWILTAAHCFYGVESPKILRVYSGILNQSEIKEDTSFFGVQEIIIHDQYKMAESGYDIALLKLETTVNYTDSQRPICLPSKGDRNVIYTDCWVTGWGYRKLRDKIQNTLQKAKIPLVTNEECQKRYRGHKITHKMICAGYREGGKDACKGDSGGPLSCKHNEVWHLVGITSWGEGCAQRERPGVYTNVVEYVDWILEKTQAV
KLK5 inh: inhibitors of human kallikrein 5; Q9Y337; recombinant hK5, fluorogenic AMC substrate cleavage; inhibition, % at 5 µM; actives 0.59% (n = 210,000); AID 873;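 active means inhibition of 40% or more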;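 further: 0% = enzyme controls without compound and 100% = no-enzyme blanks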
Thrombin inh: thrombin (human) inhibition | actives 0.26% (n = 220,000) | P00734 | alpha-thrombin, Boc-VPR-AMC fluorogenic substrate cleavage | inhibition, % at 5 µM;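 active means inhibition at or above 40%; inactive means inhibition below 40%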;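 further: 0% = enzyme with no compound and 100% = wells without enzyme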
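Material: human alpha-thrombin enzyme / Medium: pH 7.5 Tris (50 mM) with NaCl 150 mM, Tween 20 0.05% / Compound: single-point dosing at 5 µM, 0.2% DMSO / Incubation: enzyme reaction carried out at room temperature / Detection: AMC fluorescence, 355/460 nm / Read-out basis: percent inhibition scaled between no-compound controls and no-enzyme blanks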
An asterisk follows results filed as active; i = inactive; / = no result given. Most compounds without a hit are left out; they make up all but 1.4% or so of the library.

SMILES | Calpain2 inh | FXIIa inh | FXIa inh | KLK5 inh | Thrombin inh
CCOc1cccc(OCC)c2c(C)[n+](CC3CCCO3)c(C)c1-2 (centres undefined) | -120 | 10 | 21 | -18 | -10
Cc1c(C=O)c2ccccc2n1Cc1ccc([N+](=O)[O-])cc1 | -6 | 4 | -4 | 4 | -6
CCOP(=O)(OCC)C(NC(=O)c1ccccc1Cl)=C(Cl)Cl | 10 | 3 | -9 | -2 | -2
COC(=O)C(O)(c1c(C)[nH]n(-c2ccccc2)c1=O)C(F)(F)F (centres undefined) | 8 | 23 | 11 | 99* | 13
CC(=O)N1CN2CN(C(C)=O)CC(C(=O)c3ccccc3)(C2)C1 | 13 | 19 | 8 | 48* | 17
Clc1ccc(COC(Cn2ccnc2)c2ccc(Cl)cc2Cl)c(Cl)c1 (centres undefined) | 58* | 0 | 23 | -14 | -3
Nc1ccncc1Cl | 26 | 28 | 32 | 41* | 16
O=c1[nH]c(=O)n(C2CCCCC2)c(O)c1/C=C/C=Nc1ccccc1 | 4 | 5 | 0 | 4 | -4
Cc1ncc(CN2CCCC(C(=O)c3ccc(C(C)(C)C)cc3)C2)s1 (centres undefined) | 26 | 63* | 29 | 35 | 3
COC(=O)c1ccc(N=C(c2ccccc2)c2c(O)n(C)c(=O)n(C)c2=O)cc1 | -6 | 0 | -3 | -5 | -10
O=C(NCc1ccccn1)c1ccccc1Cl | 12 | 14 | 4 | 61* | 11
CCOC(=O)c1ccc(N=C(c2ccccc2)c2c(O)n(C)c(=O)n(C)c2=O)cc1 | -1 | -1 | -13 | 43* | -8
O=C(N/N=C/c1c(O)n(CCc2ccc(F)cc2)c(=O)[nH]c1=O)c1ccncc1 | -56 | 1 | -1 | -22 | -16
O=C(N/N=C/c1c(O)n(CCc2ccccc2)c(=O)[nH]c1=O)c1ccncc1 | 2 | -2 | -6 | -28 | 50*
COc1ccc(OCC(=O)N2CCN(Cc3ccc(SC)cc3)CC2)cc1 | -36 | 4 | -2 | 1 | 49*
O=C1NC(=S)N(Cc2ccco2)C(=O)/C1=C\c1cccs1 | 20 | 5 | 2 | -12 | 5
CN(C)C(=O)Oc1ccc(-c2cn3cc(Cl)ccc3n2)cc1 | 0 | 10 | 4 | 44* | 27
CCCn1cc(CN2CCCC(C(=O)c3cccc(OC)c3)C2)c(C)n1 (centres undefined) | 25 | 75* | 32 | 21 | -7
COC(=O)c1ccc(C(C(=O)NC2CCCCC2)N(CCN2CCOCC2)C(=O)Cc2cccs2)cc1 (centres undefined) | 36 | 100* | 1 | -1 | -8
Cn1cccc1/C=C1\C(=O)NC(=O)N(Cc2ccccc2Cl)C1=O | -18 | 32 | 48* | 18 | 10
COc1ccccc1Cn1c(SCC(=O)C(C)(C)C)nc2cc(C(=O)N3CCC4(CC3)OCCO4)ccc2c1=O | -41 | 3 | -7 | -20 | 1
CN(C)c1ccc(/C=C2/C(=N\O)C3CCN2CC3)cc1 | -8 | 3 | 10 | 3 | -2
COc1ccc(C(=O)c2nc3ccccc3n2C(C)C)cc1 | 18 | 11 | 2 | -2 | 5
O=C(c1cccn2c(=O)c3cc(Br)ccc3nc12)N1CCC2(CC1)OCCO2 | i | 1 | 55* | 38 | 20
O=C(c1cccnc1)C1CCCN(Cc2nc(-c3cnccn3)no2)C1 (centres undefined) | 4 | 41* | 37 | 26 | 30
SMILES | Calpain2 inh | FXIIa inh | FXIa inh | KLK5 inh | Thrombin inh
O=C1C=Cc2ccccc2C1=O | 60* | 7 | 5 | -9 | 0
COc1ccc(OCC(=O)N2CCN(Cc3ccc4c(c3)OCO4)CC2)cc1 | 5 | 12 | 4 | / | 2
CC(C)(C)c1cc([N+](=O)[O-])cc(C(C)(C)C)c1O | -4 | 8 | -1 | 2 | 0
CCOC(=O)C1CCCN(c2ccc([N+](=O)[O-])c3nonc23)C1 (centres undefined) | 60* | 7 | -1 | / | -1
CC(=O)N1CN2CN(C(C)=O)CC(C(=O)c3ccc([N+](=O)[O-])cc3)(C2)C1 | -21 | 8 | -3 | 1 | -4
OC(Cn1c2ccccc2c2ccccc21)C[n+]1cccc2ccccc21 (centres undefined) | 17 | 8 | 4 | 6 | 0
COC(=O)C(O)(c1c[nH]c2ccccc12)C(F)(F)F (centres undefined) | -11 | 22 | 5 | -15 | 1
O=c1[nH]c(=O)n(Cc2ccccc2Cl)c(O)c1/C=C1/C=CC=N1 | 2 | 5 | 0 | 0 | 0
CCOP(=O)(OCC)Oc1cc(C)c(N(C)C)c(C)c1 | 6 | 1 | -8 | -7 | -13
